# Compound activity as filed in PubChem BioAssay.
# The list is not random: actives were taken first. Their share in the collection is about 1.7%.
# STEP inh: inhibitors of human striatal-enriched phosphatase STEP. P54829. recombinant STEP, OMFP fluorogenic substrate, fluorescence. inhibition, % at 20 µM. 360,000 tested, 0.25% active. AID 588621;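 active = inhibition at 20 µM, scaled per plate between control wells, above about 37%, limit read from the data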;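 note: 0% = DMSO with enzyme and substrate and 100% = substrate only without enzyme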
#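 Assay system: isolated STEP enzyme. Buffer or medium: pH 6.0 Bis-Tris with DTT and Tween 20. Also added: fluorogenic phosphatase substrate OMFP at 25 µM final. Dosing: 20 µM, 1% DMSO. Timing: 20 min reaction, room temperature, in the dark. Measured by: fluorescence intensity, excitation 480 nm, emission 540 nm. Evaluation: normalized % inhibition.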
# DNMT1 inh: blocks human DNA methyltransferase DNMT1. P26358. DNMT1 molecular beacon, Hinp1I cleavage, fluorescence. inhibition (reported as % activation of signal), % at 10 µM. 360,000 tested, 0.83% active. AID 588458; in the data active = inhibition above about 50%
# Target sequence (P26358 504-1616 limits assumed): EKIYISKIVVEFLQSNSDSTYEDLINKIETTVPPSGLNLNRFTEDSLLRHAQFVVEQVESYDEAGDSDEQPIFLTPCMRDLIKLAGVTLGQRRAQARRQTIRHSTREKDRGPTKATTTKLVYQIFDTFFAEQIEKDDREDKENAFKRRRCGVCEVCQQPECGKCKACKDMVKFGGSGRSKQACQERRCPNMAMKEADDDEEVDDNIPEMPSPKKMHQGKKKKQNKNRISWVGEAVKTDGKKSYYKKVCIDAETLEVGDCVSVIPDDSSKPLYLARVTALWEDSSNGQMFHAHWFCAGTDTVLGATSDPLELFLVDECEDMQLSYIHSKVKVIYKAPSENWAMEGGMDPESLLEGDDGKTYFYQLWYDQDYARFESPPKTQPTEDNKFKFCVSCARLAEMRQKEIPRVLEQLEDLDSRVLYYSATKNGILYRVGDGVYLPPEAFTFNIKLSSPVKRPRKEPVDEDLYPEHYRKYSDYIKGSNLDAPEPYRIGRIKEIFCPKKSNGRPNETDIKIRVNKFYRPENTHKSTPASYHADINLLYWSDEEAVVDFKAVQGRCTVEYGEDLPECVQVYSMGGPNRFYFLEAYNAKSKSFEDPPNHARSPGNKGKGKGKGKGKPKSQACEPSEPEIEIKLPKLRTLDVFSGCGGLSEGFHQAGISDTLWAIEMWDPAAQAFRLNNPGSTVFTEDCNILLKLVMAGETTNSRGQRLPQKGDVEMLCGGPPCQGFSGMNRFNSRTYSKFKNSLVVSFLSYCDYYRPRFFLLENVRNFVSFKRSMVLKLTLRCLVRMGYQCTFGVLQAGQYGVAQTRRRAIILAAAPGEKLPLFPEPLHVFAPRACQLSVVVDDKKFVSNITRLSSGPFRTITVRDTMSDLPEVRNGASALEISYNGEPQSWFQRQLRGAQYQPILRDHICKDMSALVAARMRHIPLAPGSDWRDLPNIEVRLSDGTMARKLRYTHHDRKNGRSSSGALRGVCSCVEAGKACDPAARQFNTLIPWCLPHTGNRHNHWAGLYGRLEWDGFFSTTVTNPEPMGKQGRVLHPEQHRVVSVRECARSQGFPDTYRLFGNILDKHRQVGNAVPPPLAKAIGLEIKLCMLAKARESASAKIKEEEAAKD
# LMPTP inh: LMPTP (human) inhibition; P24666; recombinant LMPTP-A, OMFP fluorogenic substrate, fluorescence intensity; inhibition, % at 20 µM; 360,000 tested, 0.22% active;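 active = compounds that cut the enzyme signal by at least half of the control window in the single-dose screen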;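 note: plate controls were DMSO wells with enzyme plus substrate for no effect and substrate without enzyme for full effect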
#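 Assay system: LMPTP-A, protein tyrosine phosphatase of low molecular weight / Medium: pH 6.0 Bis-Tris buffer with DTT and Triton X-100 / Schedule: 50 min enzyme reaction at room temperature, protected from light / Measured by: endpoint fluorescence intensity from OMFP dephosphorylation / Read-out basis: % inhibition relative to no-enzyme and uninhibited control wells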
# SUMO1-SIM PPI: modulators of human SUMO1-mediated protein-protein interactions. P63165. SUMO1 binding to a labelled peptide, TR-FRET, 1 h. inhibition, % at 20 µM. 360,000 tested, 0.33% active; in the data active = inhibition above about 37%
# Scp1 inh: inhibitors of human Scp-1 phosphatase; Q9GZU7; Recombinant Scp1, phosphopeptide, malachite green phosphate absorbance; inhibition, % at 20 µM; 340,000 tested, 0.88% active; AID 493091;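 active = inhibition above about 50% at 20 µM, limit read from the data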;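 note: plate controls were DMSO wells with enzyme for no effect and wells lacking enzyme for full effect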
#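 System: truncated SCP-1 phosphatase (76-261aa); medium: Tris acetate buffer pH 5.5 with MgCl2 and Tween-20; incubation: 45 min room-temperature reaction, 5 min colour, 30 min stabiliser; compound: single 20 µM dose, 1% DMSO; reagent: Phosphorylated 17-residue peptide substrate; read-out: % inhibition at 20 µM; technique: colorimetric free-phosphate detection, absorbance 630 nm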
# DNMT1 interf DR: beacon fluorescence artifact, dose response counter-screen; IC50, µM; molecular beacon fluorescence, spectral interference counter-screen; shares compounds with DNMT1 inh; 200 tested, under 10 active; call rule not given here
# DNMT1 confirm: DNMT1 inhibition confirmation, single concentration; AID 602385; shares compounds with DNMT1 inh; DNMT1 molecular beacon HinP1I cleavage, fluorescence; 2,300 tested, 8% active; inhibition, % at 10 µM;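 active = average inhibition of at least 30% in the single-concentration confirmation test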
# Beacon interf: beacon fluorescence artifact counter-screen | DNMT1 molecular beacon spectral interference counterscreen, fluorescence 485/520 | activation (fluorescence interference), % at 10 µM | 2,300 tested, 1% active | shares compounds with DNMT1 inh;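 active = activation of at least 30% at 10 µM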;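 note: DNMT1 catalytic domain with a HinP1I cleavage step and a FAM/dabcyl DNA beacon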
# * = called active by the depositor; . = no result shown.
SMILES,STEP inh,DNMT1 inh,LMPTP inh,SUMO1-SIM PPI,Scp1 inh,DNMT1 confirm,Beacon interf,others
Cc1cc(NC(=O)CSc2nc3sc4c(c3c(=O)n2C)CCCC4)no1,0,56*,0,2,3,3,-10,
COc1ccccc1NC(=O)NNC(=O)CCN1CCOCC1,1,2,0,1,-9,.,.,
O=c1[nH]c(Nc2ccccc2)cc2cc(Br)ccc12,29,92*,32,37,2,0,0,
CC1Sc2ccc(S(=O)(=O)N3CCC(C(=O)N(C)Cc4ccccc4)CC3)cc2NC1=O (stereo unspecified),0,-7,1,-2,3,.,.,
Cc1ccc(NC(=O)c2ccc(NC(=O)c3ccccc3)cc2)cc1C,-2,57*,5,19,-8,4,5,
Cc1cc(C)cc(NC(=O)Cn2nnc(C(=O)NCCc3ccccc3)c2N)c1,0,67*,41,6,-1,1,-1,
COCCCn1c(=N)c(C(N)=S)cc2c(=O)n3cccc(C)c3nc21,7,54*,6,22,-9,4,1,
CC(=O)c1cccc(NC(=O)CN2C(=O)C3C4C=CC(C4)C3C2=O)c1 (stereo unspecified),-3,50*,0,-2,0,1,1,
Cc1cc(O)cc2c1C(=O)/C(=C/c1ccco1)O2,2,65*,0,-8,-18,6,6,
O=S1(=O)CCS(=O)(=O)C1c1ccccc1,-1,4,-2,-1,-1,.,.,
Cc1ccc(Cl)c(NC(=O)CSc2n[nH]c(=O)n2C2CC2)c1Cl,0,8,-2,4,-5,.,.,
CCc1nc(Nc2ccc(OC)c(OC)c2)c2nnn(Cc3ccccc3Cl)c2n1,4,105*,5,0,9,2,6,
COC(=O)\C(C(C)=O)=C(/C=C/C=C/C=C/N(C)C)N(C)C,10,109*,1,-2,74*,37*,19,DNMT1 interf DR=>99
O=C(NCC1CCCO1)c1ccccc1 (stereo unspecified),0,2,-1,1,-4,.,.,
C[C@@H]1CN([C@@H](C)CO)C(=O)CCCn2nncc2CO[C@H]1CN(C)S(=O)(=O)c1ccc(Oc2ccccc2)nc1,0,-1,-2,5,.,.,.,
COc1ccc(NC(=O)C2Cc3c(-c4ccco4)ccnc3O2)cc1OC (stereo unspecified),-1,90*,1,-1,.,1,2,
O=C(Cc1ccccc1)Nc1cccc(N2CCCC2)c1,-1,78*,16,0,-11,1,3,
CSc1ccc(S(=O)(=O)NCC(=O)OCC(=O)N2CC(C)CC(C)C2)cc1[N+](=O)[O-] (stereo unspecified),0,1,1,-27,6,.,.,
CCOc1ccc(Cl)cc1-c1cc(C(=O)NC2CCCCC2)[nH]n1,0,74*,2,10,.,1,1,
COc1ccc(/C=C/C(=O)Oc2ccc(/C=N\NC(=O)c3ccc(F)cc3)cc2)cc1,-2,5,0,-5,-7,.,.,
CN(C)/C=C1\Oc2ccc3ccccc3c2C1=O,0,-2,1,-13,-7,.,.,
COc1ccc(NC(=S)NCCc2ccccc2)c(C)c1,4,1,2,-8,-2,.,.,
O=C(COc1cc(O)c2c(=O)cc(-c3ccccc3)oc2c1)c1ccc(F)cc1,5,54*,1,-6,9,2,-7,
CCN(CC(=O)NCc1cccs1)C(=O)COc1cccc(C(F)(F)F)c1,-2,-2,-1,7,-8,.,.,
O=C(COc1coc(CN2CCN(c3ccc(F)cc3)CC2)cc1=O)Nc1ccccc1,-1,-3,1,4,1,.,.,
SMILES,STEP inh,DNMT1 inh,LMPTP inh,SUMO1-SIM PPI,Scp1 inh,DNMT1 confirm,Beacon interf,others
Cc1ccc(CNC(=O)c2nnn(CC(=O)Nc3cccc(C)c3C)c2N)cc1,0,61*,23,2,-3,12,-3,
CCn1c2ccccc2c2cc(NC(=O)c3coc(=O)c(Br)c3)ccc21,-7,51*,4,-2,.,16,8,
COc1ccc(C(=O)N/C(=C\c2cn(C)c3ccccc23)C(=O)N2CCN(C)CC2)cc1OC,-1,1,-1,-3,-3,.,.,
COc1ccc(S(=O)(=O)Nc2ccc3c(c2)C(=O)N([C@H](C)CO)C[C@H](C)[C@@H](CN(C)S(=O)(=O)c2ccccc2)O3)cc1,-1,2,0,3,-6,.,.,
O=C(Nc1cccc(C(=O)O)c1)/C(=C/c1cccc([N+](=O)[O-])c1)NC(=O)c1cccc(Br)c1,2,0,-2,-14,19,.,.,
COc1ccc(NC(=O)c2noc3c2CCC3)cc1,7,108*,7,12,83*,5,0,
COc1ccc(C=NNc2ccc([N+](=O)[O-])cc2S(=O)(=O)Nc2ccccc2C(=O)O)cc1OC,-3,-22,2,3,-4,.,.,
O=C(/C=C/c1ccco1)Nc1sc2c(c1C(=O)O)CCC2,2,53*,-1,-14,29,1,-1,
CN(C)CCCN(C(=O)/C=C/c1cccs1)c1nc2ccc(F)cc2s1,2,5,0,-15,-6,.,.,
O=C(Nc1sc2c(c1C(=O)O)CCCCC2)c1ccccc1,4,-2,-1,2,-5,.,.,
COc1cc2cc(Oc3ccc4ccc(=O)oc4c3)c(=O)oc2cc1O[C@@H]1O[C@H](CO)[C@@H](O)[C@H](O)[C@H]1O,1,105*,2,4,24,61*,-1,DNMT1 interf DR=>99
NC(=O)c1nsc(C(=O)N(c2cccc(F)c2)C(C(=O)NCC2CCCO2)c2ccc3ncccc3c2)c1N (stereo unspecified),2,-2,2,-13,4,.,.,
CC1CCCN(CCCNC(=O)C2CCC(CNS(=O)(=O)c3cccc4nsnc34)CC2)C1 (stereo unspecified),-3,50*,0,-30,1,4,2,
CCOC(=O)c1ccc(-c2ccc(/C=N/NC(=O)CN(c3cccc(C)c3)S(C)(=O)=O)o2)cc1,-2,57*,1,6,9,3,2,
O=C(O)CN1C(=O)/C(=C\c2cc(Br)ccc2OCc2ccccc2Cl)SC1=S,15,65*,16,22,34,71*,-8,DNMT1 interf DR=>99
CCN(CC)P(=O)(c1ccccc1)c1c(C)nc2ccccn12 (stereo unspecified),2,2,0,5,-9,.,.,
COc1ccc(CNc2nc3ccccc3n2Cc2ccc(Cl)cc2)cc1OC,2,6,9,4,4,.,.,
Cc1cc(NC(=O)Cc2cccs2)no1,9,111*,55*,8,84*,3,-6,
